# Measurements published in ChEMBL document CHEMBL4400518, “Synthesis, antimicrobial and cytotoxic activities, and molecular docking studies of N-arylsulfonylindoles containing an aminoguanidine, a semicarbazide, and a thiosemicarbazide moiety” (Eur J Med Chem, 2019).
# pIC50: −log10 of the molar value.
# Key:
# SGC-7901 = experiment: Cytotoxicity against human SGC7901 cells measured after 48 hrs by CCK8 assay; assay type: functional, cell-based; details: SGC-7901, 48 h
# Procedure, shortened: (§1)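 Cells kept in DMEM with 10% FBS and penicillin-streptomycin at 37 °C, 5% CO2. About 1×10^4 cells per well attached for 24 h, then exposed for 48 h to 0.3, 1, 3, 10, 30 and 100 µmol/L of compound, in triplicate wells. CCK-8 added for 3 h, OD read at 450 nm. IC50 is the concentration inhibiting growth by 50%.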
# [1] = Selectivity index, ratio of IC50 for HEK293T cells to MIC for Enterococcus faecalis CMCC 29212; assay type: toxicity; details: human, read-out: Selectivity Index
# [2] = Selectivity index, ratio of IC50 for HEK293T cells to MIC for multidrug-resistant Pseudomonas aeruginosa ATCC BAA-2111; assay type: toxicity; details: human, read-out: Selectivity Index
# Escherichia coli [3] = experiment: Antibacterial activity against multidrug-resistant Escherichia coli ATCC BAA-196 measured after 24 hrs by ELISA; assay type: functional; details: ATCC BAA-196, 24 h
# Procedure, shortened: (§2)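 Broth serial dilution MIC. Mid-log bacteria in Mueller-Hinton or Tryptone Soya broth, diluted 1000-fold and inoculated at 10^5 CFU/mL. Compounds from DMSO stock, final DMSO ≤0.05%. Incubated 24 h at 37 °C; growth read as absorbance at 630 nm. MIC is the lowest concentration giving complete growth inhibition. Three independent experiments.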
# Bacillus subtilis = experiment: Antibacterial activity against Bacillus subtilis CMCC 63501 measured after 24 hrs by ELISA; assay type: functional; details: CMCC 63501, 24 h
# Procedure, shortened: (§3)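 Broth microdilution MIC. Mid-log bacteria in MHB or TSB diluted 1000-fold, inoculated at 10^5 CFU/mL. Compounds added from DMSO stocks; final DMSO at most 0.05%. Incubation 24 h at 37 °C. Growth read as absorbance at 630 nm. MIC taken as the lowest concentration giving complete growth inhibition. Three independent experiments.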
# [4] = Selectivity index, ratio of IC50 for HEK293T cells to MIC for multidrug-resistant Escherichia coli ATCC BAA-196; assay type: toxicity; details: human, read-out: Selectivity Index
# [5] = Selectivity index, ratio of IC50 for HEK293T cells to MIC for methicillin-resistant Staphylococcus aureus ATCC 33591; assay type: toxicity; details: human, read-out: Selectivity Index
# Staphylococcus aureus [6] = experiment: Antibacterial activity against methicillin-resistant Staphylococcus aureus ATCC 33591 measured after 24 hrs by ELISA; assay type: functional; details: ATCC 33591, 24 h; procedure, shortened: as §2
# [7] = Cytotoxicity against human A590 cells measured after 48 hrs by CCK8 assay; assay type: functional, cell-based; procedure, shortened: as §1
# [8] = Selectivity index, ratio of IC50 for HEK293T cells to MIC for methicillin-resistant Staphylococcus aureus ATCC 43300; assay type: toxicity; details: human, read-out: Selectivity Index
# [9] = Selectivity index, ratio of IC50 for HEK293T cells to MIC for Streptococcus pneumoniae CMCC 31968; assay type: toxicity; details: human, read-out: Selectivity Index
# Escherichia coli [10] = experiment: Antibacterial activity against Escherichia coli CMCC 44568 measured after 24 hrs by ELISA; assay type: functional; details: CMCC 44568, 24 h; procedure, shortened: as §3
# [11] = Selectivity index, ratio of IC50 for HEK293T cells to MIC for Streptococcus pyogenes CMCC 32067; assay type: toxicity; details: human, read-out: Selectivity Index
# [12] = Selectivity index, ratio of IC50 for HEK293T cells to MIC for Escherichia coli CMCC 44568; assay type: toxicity; details: human, read-out: Selectivity Index
# [13] = Selectivity index, ratio of IC50 for HEK293T cells to MIC for Staphylococcus aureus CMCC(B) 26003; assay type: toxicity; details: human, read-out: Selectivity Index
# [14] = Selectivity index, ratio of IC50 for HEK293T cells to MIC for Escherichia coli CMCC 25922; assay type: toxicity; details: human, read-out: Selectivity Index
# Escherichia coli [15] = experiment: Antibacterial activity against Escherichia coli CMCC 25922 measured after 24 hrs by ELISA; assay type: functional; details: CMCC 25922, 24 h; procedure, shortened: as §3
# [16] = Selectivity index, ratio of IC50 for HEK293T cells to MIC for Pseudomonas aeruginosa CMCC 10104; assay type: toxicity; details: human, read-out: Selectivity Index
# Pseudomonas aeruginosa [17] = experiment: Antibacterial activity against multidrug-resistant Pseudomonas aeruginosa ATCC BAA-2111 measured after 24 hrs by ELISA; assay type: functional; details: ATCC BAA-2111, 24 h; procedure, shortened: as §2
# Staphylococcus aureus [18] = experiment: Antibacterial activity against Staphylococcus aureus CMCC(B) 26003 measured after 24 hrs by ELISA; assay type: functional; details: CMCC(B) 26003, 24 h; procedure, shortened: as §3
# Staphylococcus aureus [19] = experiment: Antibacterial activity against methicillin-resistant Staphylococcus aureus ATCC 43300 measured after 24 hrs by ELISA; assay type: functional; details: ATCC 43300, 24 h; procedure, shortened: as §2
# Pseudomonas aeruginosa [20] = experiment: Antibacterial activity against Pseudomonas aeruginosa CMCC 10104 measured after 24 hrs by ELISA; assay type: functional; details: CMCC 10104, 24 h; procedure, shortened: as §3
# HEK-293T = experiment: Cytotoxicity against HEK293T cells measured after 48 hrs by CCK8 assay; assay type: cell-based; details: Homo sapiens; procedure, shortened: as §1
# [21] = Selectivity index, ratio of IC50 for HEK293T cells to MIC for Pseudomonas aeruginosa CMCC 27853; assay type: toxicity; details: human, read-out: Selectivity Index
# Streptococcus pneumoniae = experiment: Antibacterial activity against Streptococcus pneumoniae CMCC 31968 measured after 24 hrs by ELISA; assay type: functional; details: CMCC 31968, 24 h
# Streptococcus pyogenes = experiment: Antibacterial activity against Streptococcus pyogenes CMCC 32067 measured after 24 hrs by ELISA; assay type: functional; details: CMCC 32067, 24 h; procedure, shortened: as §3
# [22] = Selectivity index, ratio of IC50 for HEK293T cells to MIC for Staphylococcus aureus CMCC 25923; assay type: toxicity; details: human, read-out: Selectivity Index
# Enterococcus faecalis = experiment: Antibacterial activity against Enterococcus faecalis CMCC 29212 measured after 24 hrs by ELISA; assay type: functional; details: CMCC 29212, 24 h; procedure, shortened: as §3
# [23] = Selectivity index, ratio of IC50 for HEK293T cells to MIC for Bacillus subtilis CMCC 63501; assay type: toxicity; details: human, read-out: Selectivity Index
# Pseudomonas aeruginosa [24] = experiment: Antibacterial activity against Pseudomonas aeruginosa CMCC 27853 measured after 24 hrs by ELISA; assay type: functional; details: CMCC 27853, 24 h; procedure, shortened: as §3
# Staphylococcus aureus [25] = experiment: Antibacterial activity against Staphylococcus aureus CMCC 25923 measured after 24 hrs by ELISA; assay type: functional; details: CMCC 25923, 24 h; procedure, shortened: as §3
compound,measurement,setting,value
CC/C(=N/NC(=N)N)c1cn(S(=O)(=O)c2ccc(C)cc2)c2ccc(Br)cc12,pIC50,SGC-7901,5.41
same,selectivity ratio,[1],13.3
same,selectivity ratio,[2],< 0.83
same,MIC,Escherichia coli [3],8.68 µM
same,MIC,Bacillus subtilis,2.17 µM
same,selectivity ratio,[4],6.64
same,selectivity ratio,[5],26.6
same,MIC,Staphylococcus aureus [6],2.17 µM
same,pIC50,[7],5.63
same,selectivity ratio,[8],26.6
same,selectivity ratio,[9],53.4
same,MIC,Escherichia coli [10],4.34 µM
same,selectivity ratio,[11],0.42
same,selectivity ratio,[12],13.3
same,selectivity ratio,[13],13.3
same,selectivity ratio,[14],1.66
same,MIC,Escherichia coli [15],34.7 µM
same,selectivity ratio,[16],< 0.21
same,MIC,Pseudomonas aeruginosa [17],> 69.4 µM
same,MIC,Staphylococcus aureus [18],4.34 µM
same,MIC,Staphylococcus aureus [19],2.17 µM
same,MIC,Pseudomonas aeruginosa [20],> 278 µM
same,pIC50,HEK-293T,4.24
same,selectivity ratio,[21],< 0.21
same,MIC,Streptococcus pneumoniae,1.08 µM
same,MIC,Streptococcus pyogenes,139 µM
same,selectivity ratio,[22],13.3
same,MIC,Enterococcus faecalis,4.34 µM
same,selectivity ratio,[23],26.6
same,MIC,Pseudomonas aeruginosa [24],> 278 µM
same,MIC,Staphylococcus aureus [25],2.17 µM
C/C(=N/NC(=N)N)c1cn(S(=O)(=O)c2ccccc2)c2ccccc12,MIC,Bacillus subtilis,22.5 µM
same,MIC,Escherichia coli [10],11.3 µM
same,MIC,Escherichia coli [15],45.1 µM
same,MIC,Staphylococcus aureus [18],22.5 µM
same,MIC,Pseudomonas aeruginosa [20],45.1 µM
same,MIC,Streptococcus pneumoniae,1.4 µM
same,MIC,Streptococcus pyogenes,22.5 µM
same,MIC,Enterococcus faecalis,45.1 µM
same,MIC,Pseudomonas aeruginosa [24],90.1 µM
same,MIC,Staphylococcus aureus [25],22.5 µM
